Experiments:
[1] = folding enthalpy; higher = less favourable; fluorescence melt of hairpins on a sequencing array, two-state fit; conditions: sodium 0.088 M
How it was run: (§1)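 Folding enthalpy and melting temperature come from bootstrapped two-state fits to Cy3 fluorescence of library hairpins carrying annealed Cy3 and quencher oligos on a sequenced MiSeq flow cell. Imaging was done in 50 mM Na-HEPES pH 8.0, 25 mM NaCl, stepping by 2.5 °C up to 60 °C, and signals were normalised to pre-quench Cy3 and to control constructs. Results of four replicates were combined by inverse variance, and fitted temperatures were raised by 9.35 °C to match UV melts.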

[2] = melting temperature; fluorescence melt of hairpins on a sequencing array, two-state fit, raised by 9.35 °C to match UV melts; conditions: sodium 0.088 M
How it was run: as §1

Sequence	folding enthalpy [1]	Tm [2]
GACCAAGGAAACTCGGTC ((((.((....)).))))	-29.3 kcal/mol	37.8 °C
CGTCCGGAAACGGTACG ((((((....))).)))	-25.7 kcal/mol	48.1 °C
GCTCCGCGAAAGCTGCGC ((.(.((....)).).))	-14.5 kcal/mol	44.4 °C
GACTTTGCGAAAGCAGTC (((..(((....))))))	-14.4 kcal/mol	32.8 °C
GTCGTGCCGAAAGGCGAC (((..(((....))))))	-13.9 kcal/mol	44.6 °C
GGGAGCGAAAGCTGACCC ((((((....)))..)))	-16.5 kcal/mol	45.9 °C
GATCTGTTGCCAGATC ((((((....))))))	-36.9 kcal/mol	50.5 °C
GTTTGGGGAAACCCAGAC ((.((((....)))).))	-26.4 kcal/mol	44.8 °C
GATCTTCATTAAGATC ((((((....))))))	-35.4 kcal/mol	41.5 °C
GTTAATGGAAACATTAAC (((((((....)))))))	-37.7 kcal/mol	49.4 °C
GTCTCGCCGAAAGGCGAC (((..(((....))))))	-6.03 kcal/mol	39.5 °C
GCACATTCGAAAGAATGC (((..(((....))))))	-13.8 kcal/mol	33 °C
GGCTTCGGAAACGAAACC ((.((((....)))).))	-25.4 kcal/mol	44.8 °C
GATCTTGAGCAAGATC ((((((....))))))	-33.5 kcal/mol	44.4 °C
GCGATCGAAAGATTCCGC ((((((....)))..)))	-23.8 kcal/mol	33.7 °C
CGCTTCGGAAACGAGGCG (((.(((....))).)))	-42.4 kcal/mol	55.9 °C
GTAAGGGCGAAAGCCTAC (((..(((....))))))	-8.85 kcal/mol	29.7 °C
GTCCAACGAAAGTTAGAC (((.(((....))).)))	-29.6 kcal/mol	38.5 °C
GATCTTCTTCAAGATC ((((((....))))))	-27.7 kcal/mol	43.5 °C
GATCTTCGGGAAGATC ((((((....))))))	-36.2 kcal/mol	49.5 °C
GGAGCTGGAAACAACTCC ((((.((....)).))))	-31.2 kcal/mol	42.6 °C
GGTTTGGGAAACCGAACC ((((.((....)).))))	-34.2 kcal/mol	52.3 °C
GCAACCGAAAGGTACTGC ((((((....)))..)))	-13.9 kcal/mol	33.5 °C
GTTTTGCCGAAAGGCAAC (((..(((....))))))	-8.44 kcal/mol	36 °C

Sequence	folding enthalpy [1]	Tm [2]
GACGCAGGAAACTGCGCC (.(((((....))))).)	-13.5 kcal/mol	50.2 °C
GCCTAAGGAAACTTAGAC (.(((((....))))).)	-19.8 kcal/mol	27.8 °C
GTTGTGGGAAACTGCAAC ((((..(....)..))))	-12.7 kcal/mol	39.3 °C
GATCTTGACCAAGATC ((((((....))))))	-38.3 kcal/mol	49.3 °C
GTCTCAGGAAACTGAGAC (((((((....)))))))	-46.1 kcal/mol	59.5 °C
GCGGCGCGAAAGCCCTGC ((.(.((....)).).))	-18.3 kcal/mol	45.6 °C
GGTAATGCGAAAGCAACC (((..(((....))))))	-11.2 kcal/mol	31.6 °C
GAAAGCGAAAGCTGCTTC ((((((....)))..)))	-19.4 kcal/mol	42.9 °C
GCGTCGCGAAAGCAAGGC ((.(.((....)).).))	-17.1 kcal/mol	43.8 °C
GATCTTAATTAAGATC ((((((....))))))	-32.1 kcal/mol	44.7 °C
AGGCAGAAATGCCT (((((....)))))	-17.6 kcal/mol	54.7 °C
GCCCGCGAAAGCGTGGGC ((((((....)))..)))	-24.9 kcal/mol	68.6 °C
GTGGTGACGAAAGTCCAC (((..(((....))))))	-19 kcal/mol	45.6 °C
GCTTTTACGAAAGTAAGC (((..(((....))))))	-14.7 kcal/mol	33.2 °C
GATCTGGGCTCAGATC ((((((....))))))	-39.3 kcal/mol	52.8 °C
GATCGTGAGTACGATC ((((((....))))))	-31.4 kcal/mol	54 °C
GCGAATCGAAAGATACGC (((.(((....))).)))	-44.5 kcal/mol	55.5 °C
GCATTGCGAAAGCGACGC ((.(.((....)).).))	-16.6 kcal/mol	49.3 °C
GCCTCGCGAAAGCACGGC (((..((....))..)))	-22.5 kcal/mol	54.1 °C
GATCGTCACAACGATC ((((((....))))))	-39.3 kcal/mol	56.9 °C
GATCGAACCTCGATC ((((((...))))))	-34.4 kcal/mol	50.7 °C
GCACCCCGAAAGGGATGC (((.(((....))).)))	-40.6 kcal/mol	57.5 °C
GCAGTGGGAAACTACTGC (((((.(....).)))))	-37.9 kcal/mol	54.2 °C
